Source: ChEMBL document CHEMBL1142577, “Asimitrin and 4-hydroxytrilobin, new bioactive annonaceous acetogenins from the seeds of Asimina triloba possessing a bis-tetrahydrofuran ring” (J Nat Prod, 2005)
Values after ≈ are worked out from the molar mass of the structure shown.

Legend:
[1] = tested on: A549; assay: Cytotoxicity against human A549 cells after 7 days by MTT assay; format: functional; conditions: A549, 168 h, read-out: ED50 (the source's name)
In short: (§1)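 Seven-day in vitro MTT cytotoxicity test on human tumour lines, run with adriamycin as positive control under standard protocols. Cell line origins: A-549 lung carcinoma, MCF-7 breast carcinoma, HT-29 colon adenocarcinoma, A-498 kidney carcinoma, PC-3 prostate adenocarcinoma, MIA PaCa-2 pancreatic carcinoma.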

[2] = tested on: MCF7; assay: Cytotoxicity against human MCF7 cells after 7 days by MTT assay; format: functional; conditions: MCF7, 168 h, read-out: ED50 (the source's name); in short: as §1
[3] = tested on: MIA PaCa-2; assay: Cytotoxicity against human MIA PaCa2 cells after 7 days by MTT assay; format: functional; in short: as §1
[4] = tested on: A498; assay: Cytotoxicity against human A-498 cells after 7 days by MTT assay; format: functional; conditions: A498, 168 h, read-out: ED50 (the source's name); in short: as §1
[5] = tested on: PC-3; assay: Cytotoxicity against human PC-3 cells after 7 days by MTT assay; format: functional; in short: as §1
[6] = tested on: Artemia; assay: Toxicity in brine shrimp; format: organism-based; conditions: in vivo
In short: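 Brine shrimp lethality test (BST) on brine shrimp larvae, run routinely on extracts, fractions and isolated compounds, with lethality as the read-out.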

[7] = tested on: HT-29; assay: Cytotoxicity against human HT-29 cells after 7 days by MTT assay; format: functional; in short: as §1

Structure (SMILES) | EC50 [1] [mg/L] | EC50 [2] [mg/L] | ED50 [3] [×10⁻⁴ ug/ml] | EC50 [4] [mg/L] | ED50 [5] | LC50 [6] [×10⁻² ug/ml] | ED50 [7] | EC50 ([3]; Homo sapiens, MIA PaCa-2, 168 h, read-out: ED50 (the source's name)) [mg/L] | EC50 ([5]; Homo sapiens, PC-3, 168 h, read-out: ED50 (the source's name)) [mg/L] | EC50 ([7]; Homo sapiens, HT-29, 168 h, read-out: ED50 (the source's name)) [mg/L]
CCCCCCCCCC[C@@H](O)[C@H]1CC[C@@H]([C@H]2CC[C@H]([C@H](O)CCCCC(O)CCCCC[C@@H](O)CC3=C[C@H](C)OC3=O)O2)O1 (stereo not given in full) | 1.54 (≈ 2.41 µM) | 3.79 (≈ 5.93 µM) | 2.01 | 0.0362 (≈ 0.0567 µM) | 2.01 ×10⁻⁴ ug/ml | 7 | 1.54 ×10⁻⁶ ug/ml | – | – | –
CCCCCCCCCC[C@@H](O)[C@H]1CC[C@H]([C@H]2C[C@@H](O)[C@H]([C@H](O)CCCCCCCCCC[C@@H](O)CC3=C[C@H](C)OC3=O)O2)O1 [ASIMITRIN] | 1.19 (≈ 1.86 µM) | 2.12 (≈ 3.32 µM) | 2.11 | 0.75 (≈ 1.17 µM) | 1.72 ×10⁻⁶ ug/ml | 2.07 | 1.19 ×10⁻⁴ ug/ml | – | – | –
COc1cccc2c1C(=O)c1c(O)c3c(c(O)c1C2=O)C[C@@](O)(C(=O)CO)C[C@@H]3O[C@H]1C[C@H](N)[C@H](O)[C@H](C)O1 [DOXORUBICIN] | 0.00622 (≈ 0.0114 µM) | 0.953 (≈ 1.75 µM) | – | 0.00286 (≈ 0.00526 µM) | – | – | – | 0.0061 (≈ 0.0112 µM) | 0.0577 (≈ 0.106 µM) | 0.0287 (≈ 0.0528 µM)
